This is a sample that favours compounds with a hit; in the whole collection about 4.6% have one here.
Arbovirus inh = antivirals against arbovirus infection, primary screen, cell-based, full library, 10K replicate subset | AID 1251, 2008 | 200,000 tested, 0.37% active | arbovirus infection cell-based antiviral screen | inhibition, % at 10 µM; in the data active = inhibition above about 30%
WT yeast gro inh = growth inhibition of WT strain, primary screen, mitochondrial fusion inhibitor project, WT and mutant strains, chemical genetic | mitochondrial fusion phenotypic screen | 190,000 tested, 2.1% active | inhibition, % at 10 µM; in the data active = inhibition above about 58%; tested in S. cerevisiae
Hck Nef HTS = inhibitors of Nef-activated human Hck kinase, primary screen, biochemical, Z-Lyte FRET, 384-well, Hck-YEEI | Tyrosine-protein kinase HCK (Homo sapiens), P08631 | Recombinant Hck-YEEI plus Nef, Z-Lyte FRET kinase assay | inhibition, % at 20 µM | 220,000 tested, 0.68% active | AID 463187, 2010;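 active = Hck-Nef kinase inhibition above about 50%, limit read from the data; inactive = inhibition below that limit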
Calb biofilm kill = clotrimazole potentiators killing C. albicans biofilm, primary screen, 4-compound mixtures | 120,000 tested, 0.02% active | inhibition, % at 7.6 µM | C. albicans biofilm persisters + clotrimazole, fluorescence viability; primary screen in compound mixtures of four per well | AID 1242, 2008;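 active = inhibition above 30.3% in the primary screen of four-compound pools, then above 30% when the compound was retested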;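 also: compounds exposed to preformed 24 h biofilms for 48 h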
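Probe or stimulus – Clotrimazole 50 µg/mL co-treatment · System – C. albicans biofilms · Schedule – 24 h biofilm formation, then 48 h compound exposure, 37 °C · Evaluation – percent inhibition of biofilm viability · Technique – 2-h Alamar Blue fluorescence, 535/590 nm excitation/emission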
p47phox inh = p47phox/p22phox peptide binding inhibitors, primary screen, biochemical, uHTS, NADPH oxidase regulatory subunit; Neutrophil cytosol factor 1 (Homo sapiens), P14598; fluorescence polarization, 2 h; inhibition, % at 24.7 µM; 220,000 tested, 0.53% active;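 active = inhibition above about 30%, limit read from the data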
Target sequence (P14598 whole entry, looked up): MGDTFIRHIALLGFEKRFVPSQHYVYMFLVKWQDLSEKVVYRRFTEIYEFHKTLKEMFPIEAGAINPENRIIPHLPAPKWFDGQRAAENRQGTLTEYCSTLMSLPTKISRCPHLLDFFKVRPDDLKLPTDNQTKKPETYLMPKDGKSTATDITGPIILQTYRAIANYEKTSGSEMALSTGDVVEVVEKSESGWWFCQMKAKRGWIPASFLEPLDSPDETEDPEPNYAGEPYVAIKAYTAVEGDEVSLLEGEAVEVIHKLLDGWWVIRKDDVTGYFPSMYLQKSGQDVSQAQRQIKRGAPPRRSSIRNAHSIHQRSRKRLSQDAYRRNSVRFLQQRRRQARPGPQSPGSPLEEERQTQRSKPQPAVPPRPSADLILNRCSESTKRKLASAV
RAM inhibit = inhibitors of the yeast RAM network, primary screen, dse1pr::URA3 reporter, 5-FOA selection | S. cerevisiae dse1pr::URA3 reporter, 5-FOA growth OD615, 2 d; analog-sensitive cbk1-as2 kinase mutant strain | inhibition, % at 50 µM | AID 868, 2007 | 190,000 tested, 1.8% active;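 active = inhibition above a set limit, 3 SD over mean compound inhibition, cut at about 8.4% in these data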;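 also: inhibition rescues growth on 5-FOA so higher OD means more RAM inhibition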
Large screens that a line does not name were inactive.

N/C(=N/O)c1ccccc1N1CCC(Cc2ccccc2)CC1	WT yeast gro inh 70
Cc1ccc([N+](=O)[O-])cc1NC(=S)NC(=O)CC(C)(C)C	WT yeast gro inh 68.4 (no result: Calb biofilm kill)
CC(=O)NCC1=C(NC(C)=O)C2CC1C(C)(C)C2C (stereo not given)	Arbovirus inh 31 (no result: Calb biofilm kill)
COc1cccc(-c2nc(-c3ccc4c(c3)-c3ccccc3S4(=O)=O)c(-c3ccccc3)[nH]2)c1OC	RAM inhibit 9.2
O=Nc1ccc(NOC(=O)c2ccccc2Br)cc1	WT yeast gro inh 58.7
COc1ccc(C(=O)N[C@H](C(=O)OCc2cc(=O)oc3cc(C)ccc23)C(C)C)cc1	none
O=C1CS/C(=N/N=C/c2cccs2)N1Cc1ccc(F)cc1	none (no result: Arbovirus inh, WT yeast gro inh, RAM inhibit)
O=C(Nc1ccc(Cl)cn1)c1cc2c(s1)-c1ccccc1OC2	none (no result: Arbovirus inh, WT yeast gro inh, RAM inhibit)
CN(C)C(=O)Cn1c(SCC(=O)NCc2ccc3c(c2)OCO3)nc2ccccc21	none
O=c1c2ccccc2sn1-c1ccc(S(=O)(=O)N2CCCCC2)cc1	none (no result: Arbovirus inh, WT yeast gro inh, Calb biofilm kill, p47phox inh, RAM inhibit)
CCc1ccccc1NCC(=O)Nc1ccc(Cl)c(C(F)(F)F)c1	WT yeast gro inh 80
Cc1nn(Cc2ccc(Cl)cc2)c(C)c1NC(=O)c1noc2c1CCc1ccccc1-2	none (no result: Calb biofilm kill)
O=C(Nc1ccc(Cl)cc1)c1ccc2c(c1)OCO2	WT yeast gro inh 80.0 (no result: Calb biofilm kill)
FC(F)(F)c1cnc(-c2cnc(-c3ccccn3)nc2)c(Cl)c1	none
Cc1cc(-c2cccs2)c(C#N)c(=S)[nH]1	none (no result: Arbovirus inh, WT yeast gro inh, RAM inhibit)
COc1cccc(Nc2nc(-c3cccs3)nc3ccccc23)c1	WT yeast gro inh 66
CCO[C@H]1OC(C(=O)NCc2nc3ccccc3[nH]2)=C[C@@H](C)[C@@H]1CCCO	none
Cc1cccc(-n2ncc3c(N(C)Cc4ccccc4)ncnc32)c1	WT yeast gro inh 70 (no result: RAM inhibit)
CN(C)/C=C(\c1cnc(Cl)s1)S(=O)(=O)c1ccccc1	none
C1=C(CCNc2ncnc3c2[nH]c2ccccc23)CCCC1	WT yeast gro inh 87
CCCOC(=O)CSc1nc(N)c(C#N)c(-c2ccco2)c1C#N	RAM inhibit 9.3
CC(C)C(NC(=O)OCc1ccccc1)C(=O)N1CCOCCOCCOCC1 (stereo not given)	none
CCN(CC)S(=O)(=O)c1ccc(OC)c(NC(=O)/C=C/c2ccco2)c1	none (no result: Arbovirus inh, WT yeast gro inh, RAM inhibit)
CCN1/C(=C\c2ccc3cc(C)ccc3[n+]2CC)Sc2cc(C)c(C)cc21	WT yeast gro inh 88
CC(C)(C)C(=O)Nc1ccnc(-c2cccnc2)n1	WT yeast gro inh 73 (no result: Calb biofilm kill)
O=C(Nc1nnc(C(F)(F)F)s1)c1cccnc1	none (no result: Calb biofilm kill)
O=C(Nc1ccc(N2CCCCC2)cc1)c1ccccn1	WT yeast gro inh 61
CC(C)/C=N/NC(=O)c1ccc(Cl)cc1	none
CCC(=O)N1CCN(c2ccc(NC(=O)c3ccc4c(c3)OCO4)cc2)CC1	none (no result: Calb biofilm kill)
NS(=O)(=O)c1ccc(CNC(=O)c2scc3c2CCCC3)cc1	none
CN1/C(=C\C(=O)Nc2cccc(Cl)c2)C(C)(C)c2ccccc21	WT yeast gro inh 78
COc1ccc(-c2noc(CCCC(=O)NCCc3ccccc3)n2)cc1OC	none (no result: Calb biofilm kill)
CCN1CCN(Cc2ccc(NC(=O)c3cc(NC(=O)c4ccno4)cc(OC)c3)cc2C(F)(F)F)CC1	none (no result: Arbovirus inh, WT yeast gro inh, RAM inhibit)
CCN1/C(=C/c2ccc3cccc(C)c3[n+]2CC)Sc2ccccc21	WT yeast gro inh 62 (no result: Calb biofilm kill)
CCCCOc1cccc(-c2nnc(NC(=O)CSc3ccc(C)cc3)s2)c1	none
COc1ccc(/C=N/NC(=O)c2ccc(CN3c4cccc5cccc(c45)S3(=O)=O)cc2)cc1	none
O=C(/C=C/c1ccc(Cl)cc1)NC(=S)NN1CCCCC1c1cccnc1 (stereo not given)	WT yeast gro inh 66.4
O=[N+]([O-])c1cc(-n2cnnn2)ccc1N1CCC(Cc2ccccc2)CC1	RAM inhibit 8.9 (no result: Calb biofilm kill)
CC(C)(C)C(=O)N1CCN(c2nc3ccccc3o2)CC1	none (no result: p47phox inh)
CN=c1scc(C)n1/N=C/c1cc(Br)c(O)c(Br)c1	RAM inhibit 10
COc1ccc(C(=O)C(OC(=O)c2ccccc2)c2ccccc2)cc1 (stereo not given)	RAM inhibit 10 (no result: Calb biofilm kill)
O=C1Nc2ccc(F)cc2C12Nc1ccccc1-c1nnc(SCc3ccccc3Cl)nc1O2 (stereo not given)	WT yeast gro inh 69, p47phox inh 39 (no result: Calb biofilm kill)
C/C(=N\NC(=O)COc1ccc([N+](=O)[O-])cc1)C(C)(C)C	Arbovirus inh 81 (no result: Calb biofilm kill)
O=[N+]([O-])c1cccc(/C=N/Nc2cc(Cl)nc(-c3ccccc3)n2)c1	none (no result: Calb biofilm kill)
CSc1ccc(OC2CCN(Cc3ccccc3)CC2)cc1	WT yeast gro inh 63
COc1cc2c(cc1NS(=O)(=O)N1CCCCC1)oc1ccccc12	WT yeast gro inh 80 (no result: Calb biofilm kill)
O=C(COC(=O)C12CC3CC(CC(C3)C1)C2)NC12CC3CC(CC(C3)C1)C2	WT yeast gro inh 80 (no result: Calb biofilm kill)
c1ccc2c(c1)[nH]c1c(N3CCSCC3)ncnc12	none (no result: Calb biofilm kill)
CC(C)N1CCN(Cc2coc3ccccc3c2=O)CC1CCO (stereo not given)	none
O=C(COc1ccccc1)NNC(=O)COc1ccc([N+](=O)[O-])cc1	none
O=C(CCn1nc(-c2ccccc2)c2ccccc2c1=O)NCC1CCCO1 (stereo not given)	WT yeast gro inh 63 (no result: Calb biofilm kill)
CSCCNC(=O)c1ccc(OC2CCN(CCc3ccccc3)CC2)cc1	none
CCOC(=O)c1nn(-c2ccc3ccccc3c2)cc1O	none
COc1ccc([N+](=O)[O-])cc1NC(=O)c1ccc(Br)s1	Hck Nef HTS 79
C=CC[n+]1c(-c2ccc(OCC)cc2)csc1NNC(=O)Nc1ccccc1	none (no result: Calb biofilm kill)
C=C(C)C1Cc2cc3ccc(=O)oc3cc2O1 (stereo not given)	none
C=CCOc1c(Br)cc(C2NC(=O)NC(C)=C2C(C)=O)cc1OCC (stereo not given)	none (no result: Calb biofilm kill)
Cc1c(C(=O)NCc2ccc3c(c2)cc(C)n3C)cccc1[N+](=O)[O-]	none
CCOC(=O)C1=C(O)c2ccccc2C(=O)/C1=C\c1ccc(C)cc1	p47phox inh 57

Source: PubChem BioAssay
